NPY Y1 blocker: NPY-Y1 receptor antagonists, primary screen, cell-based; Neuropeptide Y receptor type 1 (Homo sapiens), P25929; HEK293-CNG Y1 cells, membrane potential fluorescence; NPY at EC95, then isoproterenol; inhibition, % at 3.6 µM; hit rate 1% among 200,000;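 active means inhibition above the campaign mean inhibition of all tested compounds plus 3 SD, cut at about 20% in these data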;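 further: 0% = DMSO wells given NPY plus isoproterenol and 100% = isoproterenol alone without NPY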
Target sequence (P25929 whole entry, looked up): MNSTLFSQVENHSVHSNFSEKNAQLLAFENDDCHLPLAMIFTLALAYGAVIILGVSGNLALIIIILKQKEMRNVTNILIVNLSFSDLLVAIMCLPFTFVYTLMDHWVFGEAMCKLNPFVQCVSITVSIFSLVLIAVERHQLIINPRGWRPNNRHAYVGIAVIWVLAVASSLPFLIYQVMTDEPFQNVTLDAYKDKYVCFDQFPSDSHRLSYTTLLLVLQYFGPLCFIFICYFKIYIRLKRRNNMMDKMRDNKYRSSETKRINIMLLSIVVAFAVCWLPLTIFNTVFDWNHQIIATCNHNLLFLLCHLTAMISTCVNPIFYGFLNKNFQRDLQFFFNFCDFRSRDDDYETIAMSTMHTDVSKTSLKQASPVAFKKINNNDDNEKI
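Material: HEK293 cells with Y1 receptor plus CNG channel; times: compound incubation 1 h at room temperature, readout 45 min post-stimulation; signal: fluorescence, membrane potential probe; read-out basis: fluorescence ratio normalized to % inhibition between controls; benchmarks: full-block control isoproterenol-only wells, zero-block control NPY plus isoproterenol wells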
NPY-Y2 PAM-ag: NPY-Y2 potentiators or agonists, primary screen, cell-based; cells expressing NPY-Y2, potentiator/agonist read-out; activation, % at 3.6 µM; hit rate 0.45% among 220,000; AID 1359, 2008; in the data active means activation above about 27%;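 further: cells stimulated with NPY near EC25 plus isoproterenol at EC100; 0% = vehicle plus submaximal agonist and 100% = vehicle plus saturating agonist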
NPY-Y1 PAM-ag: NPY-Y1 receptor potentiators or agonists, primary screen, cell-based | Neuropeptide Y receptor type 1 (Homo sapiens), P25929 | NPY-Y1 expressing cells, potentiator/agonist activation | activation, % at 3.6 µM | hit rate 0.37% among 220,000; in the data active means activation above about 33%, passing the limit was not always enough;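 further: cells stimulated with NPY at EC10 then isoproterenol at EC100; 0% = low agonist plus stimulus and 100% = saturating agonist plus stimulus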
NPY-Y2 antag: NPY-Y2 receptor antagonists, primary screen, cell-based | NPY-Y2 expressing cells, antagonist mode | inhibition, % at 2.7 µM | hit rate 0.99% among 140,000 | AID 793, 2007;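 further: 0% = vehicle with agonist challenge and 100% = reference antagonist with challenge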
NPY1 antag conf: NPY-Y1 receptor antagonists, retest of hits, confirmation, HEK293-CNG cells, membrane potential fluorescence, triplicate | shares compounds with NPY Y1 blocker | cAMP; NPY challenge against isoproterenol-raised cAMP | inhibition, % at 3.6 µM | hit rate 21% among 1,200; in the data active means inhibition above about 20%;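 further: 0% = vehicle with agonist plus stimulus and 100% = stimulus alone without agonist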
NPY-Y2 antag ct: NPY-Y2 receptor antagonists, selectivity check, confirmation, counter-screen for NPY-Y1 antagonist project, HEK293-CNG cells, membrane potential fluorescence, triplicate; antagonism; cells given NPY, then isoproterenol; inhibition, % at 3.6 µM; AID 1255, 2008; hit rate 28% among 1,200; shares compounds with NPY Y1 blocker;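 further: 0% = DMSO with agonist challenge and 100% = reference antagonist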
Active calls of the source: *; x = not tested or not shown; ! = repeats disagree. Rows were chosen to be rich in hits. Some 1.8% of all compounds tested hit in one or more screens of this group. Unless noted, no stated cut-off is given here; in the data, active means inhibition above about 17%; inactive means the rest.

SMILES	NPY Y1 blocker	NPY-Y2 PAM-ag	NPY-Y1 PAM-ag	NPY-Y2 antag	NPY1 antag conf	NPY-Y2 antag ct
CC1CCC(C(C)C)C(OC(=O)Cn2c(-c3ccc(Br)cc3)[n+](C)c3ccccc32)C1 (stereo not given)	44.3*	-13.0	-11.3	x	36.5*	40.5*
N#C/C(=N\Nc1cccc([N+](=O)[O-])c1)C(=O)c1ccc(Br)cc1	5.4	12.2	-3.1	x	x	x
CCCC[C@@H]1C[C@H]1[C@@H](NC(=O)c1ccco1)c1ccc(Cl)cc1	8.8	2.4	-25.1	1.6	x	x
CCOC(=O)Cn1nnc(-c2cccc(OC)c2)n1	4.6	-4.8	-20.0	5.0	x	x
O=C(NCc1nc(-c2ccccc2)no1)c1ccc2c(c1)OCO2	22.1*	-3.1	-34.4	6.2	13.3	10.4
CN1CCc2c(n(CC(O)CNCc3ccccc3)c3ccccc23)C1=O (stereo not given)	22.5*	-15.8	-30.8	x	13.0	15.3
C/C=C/Cn1c(SCc2ccc(Cl)cc2)nc2c1c(=O)[nH]c(=O)n2C	17.4	-75.4	-89.8	4.2	x	x
Cc1ccc(OCC(=O)Nc2ccccc2-c2ccccc2)cc1	7.0	-35.5	-42.8	7.2	x	x
O=C(NCc1cccs1)C1CCCN1C(=O)Nc1ccc(Cl)cc1 (stereo not given)	4.8	-11.7	-9.0	x	x	x
CCCCN(CC)CCCNC(=O)c1cn(CC)c2ccc(S(=O)(=O)N3CCc4ccccc4C3)cc2c1=O	21.9*	-5.4	-13.0	x	16.1	29.4*
COCCCNc1nc(SCc2ccccc2)nc2sc3c(c12)CCC3	21.1*	-22.8	-70.6	2.0	29.8*	46.1*
O=C(O)CC(Cc1ccccc1)c1ccc2c(c1)OCO2 (stereo not given)	23.0*	-28.5	-20.6	7.9	13.2	11.8
CC(=O)c1ccc(NC(=O)C(C)OC(=O)c2ccc(NS(=O)(=O)c3ccc(F)c(F)c3)cc2)cc1 (stereo not given)	1.2	15.4	16.0	-3.0	x	x
O=S(=O)(Nc1ncnc2sc3c(c12)CCC3)c1cc(F)ccc1F	x	11.8	17.1	x	x	x
COc1ccccc1OCCOCCOc1c(C)cc(C)cc1Br	24.3*	-9.4	-33.5	10.5	12.0	9.7
C=CCN=C(NC#N)SCc1ccccc1Cl	-0.8	-0.9	-7.5	3.8	x	x
O=C(N[C@H](C(=O)O)c1ccccc1)C1CCC(Cn2nnc3ccccc3c2=O)CC1 (stereo not given in full)	x	-22.0	0.5	x	x	x
COc1c(C(=O)Nc2ccc(Cc3ccncc3)cc2)ccc2ccccc12	2.7	-17.3	-43.0	9.8	x	x
COc1ccc(Nc2nc3ccccc3nc2NS(=O)(=O)c2cccs2)c(OC)c1	x	8.9	44.7	x	x	x
COc1cccc(Oc2cn[nH]c2-c2ccc(O)cc2O)c1	153.2*	15.1	-21.9	7.2	61.5*	4.1
COc1cccc(CCc2nnc(CCC(=O)NC(C)c3c(C)nn(C)c3C)o2)c1 (stereo not given)	-7.2	1.5	11.5	x	x	x
Cc1ccc(-c2c[n+](CC(=O)c3ccc(Br)cc3)c3n2CCCCC3)cc1	35.4*	5.0	-34.5	x	52.0*	30.6*
Cc1cccc(/C(N)=N/OC(=O)COc2ccc(Cl)c(C)c2)c1	-2.8	16.4	0.9	10.8	x	x
C=CCOc1ccccc1CN1CCC(CO)(CCOc2ccccc2)CC1	27.0*	-40.8	-33.6	x	10.1	17.0
CCOC(=O)c1c(NC(=O)CSc2nc3cc(Cl)ccc3s2)sc(C(C)=O)c1C	0.9	1.2	11.2	0.3	x	x
SMILES	NPY Y1 blocker	NPY-Y2 PAM-ag	NPY-Y1 PAM-ag	NPY-Y2 antag	NPY1 antag conf	NPY-Y2 antag ct
CCOc1ccc(CNC(=O)c2ccc(Sc3ccc(Cl)cc3)c(NC(C)=O)c2)cc1	40.6*	-35.3	-69.7	15.8	24.2*	19.8*
Cc1ccc(C(=O)NC2CCc3ccccc3C2=O)cc1 (stereo not given)	4.5	5.1	10.8	x	x	x
COc1cc(/C=N/c2oc(-c3ccccc3)cc2C#N)ccc1O	1.4	-6.6	2.8	1.9	x	x
COc1ccc(Cc2nnc(N/N=C/c3ccc(O)cc3O)[nH]c2=O)cc1OC	5.0	0.0	2.9	3.4	x	x
COC(=O)c1[nH]c2c(c1C)C(=O)CCC2	30.8*	3.8	-5.0	-0.5	-3.7	2.2
O=C(C1CC1)N(CCN(Cc1ccccc1)C(=O)C1CC1)Cc1ccccc1	54.6*	-8.7	-25.5	15.5	39.6*	24.2*
Cc1ccc(NC(=O)/C=C/c2ccc3c(c2)OCO3)cc1S(=O)(=O)N1CCOCC1	-0.2	-10.8	-2.1	5.2	x	x
Cc1ccccc1NC(=O)C1CCCN(S(=O)(=O)c2cccc3cccnc23)C1 (stereo not given)	96.4*	-9.1	8.4	-0.3	1.8	2.5
CCN(C(=S)NCc1ccccc1)c1ccccc1	-0.4	0.7	9.3	x	x	x
Cc1ccc(NC(=S)NNC(=S)Nc2ccc(C)cc2C)cc1	22.0*	-40.7	-3.1	x	10.2	17.1*
O=C(CC1C(=O)NCCN1C(=O)Nc1ccccc1)Nc1ccc(F)cc1 (stereo not given)	x	18.9	9.6	x	x	x
O=S(=O)(NCc1ccc2c(c1)OCO2)c1ccc2c(c1)oc1ccccc12	21.5*	-8.9	-29.8	8.5	16.9	19.0*
CCCn1c(SCc2ccc(Cl)cc2)nc2c1c(=O)[nH]c(=O)n2C	23.9*	-8.4	-33.4	12.4	22.5*	39.9*
COc1ccc(-c2onc(C)c2-c2cnn(-c3ccccc3)c2)c(O)c1C	31.2*	-43.8	-34.2	x	6.0	12.5
COCCNc1nc(SCc2ccccc2)nc2sc3c(c12)CCC3	26.5*	-19.0	-20.9	0.0	20.7*	22.4*
CCOC(=O)c1c(CSc2ccccc2)n(C)c2cc(Br)c(O)c(CN(C)C)c12	x	-62.1	-76.2	x	x	x
Cc1cc(C(=O)CSc2nc3ccccc3[nH]2)c(C)n1CC1CCCO1 (stereo not given)	25.5*	8.5	-45.0	5.3	42.2*	16.4
CCC(C)N1C(=O)CN(C2CCCCCC2)C(=O)C1c1ccccc1F (stereo not given)	24.3*	-29.7	-25.6	x	5.8	13.3
CC(C)CN(CC(C)C)C(=O)c1cccc(S(=O)(=O)N2CCc3ccccc32)c1	29.2*	-3.1	-5.2	x	4.9	5.9
CC(C)(C)n1nnnc1C(c1cccnc1)N(Cc1ccccc1)Cc1cccs1 (stereo not given)	20.9*	-9.3	6.8	8.9	3.7	4.7
Cc1cccc(N2CCN(Cc3nc(-c4cccc(Cl)c4)oc3C)CC2)n1	19.4	-27.7	-20.4	x	x	x
COCCn1c(C(=O)N2CCCC2)cc2c1C[C@H]1CN(C(=O)c3ccccc3)[C@@](Cc3ccc(F)cc3)(C(=O)OC)[C@@H]21	14.3	1.0	-32.1	10.9	x	x
